# Assay outcomes deposited in PubChem BioAssay by Broad Institute.
# INS-1E rescue = rescue of cytokine-induced death in INS-1E beta cells; hit rate 0.1% among 20,000; INS-1E cytokine-induced death, ATP luminescence, 48 h; normalised: neutral wells 0, positive control 100; protection from cytokine-induced ATP loss, % at 10 µM;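 active = mean replicate protection from cytokine-induced ATP loss at least 50% and at least 75% of replicates each reaching 50%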
#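 Assay system: INS-1E rat cells / Quantity: 8000 cells per well / Medium: RPMI without phenol red, 5% FBS / Probe or stimulus: three-cytokine cocktail (IFN-γ, TNF-α, IL-1β) / Dosing: one compound concentration, pin transfer / Timing: 48 h co-treatment, 10 min post-lysis read / Technique: CellTiter-Glo luminescence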
# YB-1 expression = YB-1 expression inhibition | hit rate 0.37% among 30,000 | delta delta Cp (YB-1 minus CDIP) (test concentration not listed) | U2OS, qRT-PCR YB-1 vs CDIP delta delta Cp, 16 h; stronger effect = higher value; zero = DMSO, each unit about twofold;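 active = delta delta Cp rounded down to an integer at or above 3, about 3 SD of DMSO wells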;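 also: higher means less YB-1 transcript or more CDIP transcript relative to DMSO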
# T cruzi intra = inhibitors of intracellular Trypanosoma cruzi; AID 651903; hit rate 4.9% among 22,000; activity score (inhibition), % at 5.01 µM; intracellular Trypanosoma cruzi in host cells, plate reader; in the data active = activity score above about 55%;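 also: parasites and compound incubated about four days before reading; 0% = median of neutral control wells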
# An asterisk follows results filed as active; ? = inconclusive; . = not tested or not shown. Many of the other results were omitted from the sample, so hits are more common in it than they were.
SMILES,INS-1E rescue,YB-1 expression,T cruzi intra
COc1ccc(S(=O)(=O)N(C)C[C@@H]2Oc3ncc(-c4cc5ccccc5o4)cc3C(=O)N([C@H](C)CO)C[C@@H]2C)cc1,-15,-0.34,47
C[C@@H]1CN([C@H](C)CO)C(=O)c2cccc(NS(=O)(=O)c3ccc(F)cc3)c2O[C@@H]1CN(C)Cc1ccc(C(=O)O)cc1,2,-0.086,-10
C[C@@H]1CN([C@@H](C)CO)C(=O)c2cccc(NC(=O)c3ccncc3)c2O[C@@H]1CN(C)S(=O)(=O)c1ccccc1,15,2.4,33
COc1ccc(S(=O)(=O)N(C)C[C@@H]2Oc3ccc(NC(=O)CCN4CCOCC4)cc3C(=O)N([C@@H](C)CO)C[C@H]2C)cc1,8,-0.24,3
C[C@H]1CN([C@@H](C)CO)C(=O)c2cccc(N(C)C)c2O[C@@H]1CN(C)Cc1ccc(C(=O)O)cc1,5,0.02,-20
C[C@@H]1CN([C@@H](C)CO)C(=O)c2cccc(NC(=O)Nc3ccc(F)cc3)c2O[C@@H]1CN(C)Cc1ccc(-c2ccccc2)cc1,-67,-0.031,69*
C[C@@H]1CCCCO[C@H](CN(C)CC2CCCCC2)[C@@H](C)CN([C@H](C)CO)C(=O)c2cc(NC(=O)Nc3ccc(F)cc3)ccc2O1,-23,-0.18,67*
C[C@H]1CN([C@@H](C)CO)C(=O)c2cccc(NC(=O)c3ccc(-c4nccs4)cc3)c2O[C@@H]1CN(C)Cc1ccc(Oc2ccccc2)cc1,5,-0.5,31
COc1ccc(NC(=O)N(C)C[C@@H]2Oc3ncc(-c4cccc(C(F)(F)F)c4)cc3C(=O)N([C@H](C)CO)C[C@@H]2C)cc1,.,-0.015,59*
O=C(O)CCCCCCC(=O)N/N=C/C1CCCCC1,15,1.4,-25
C[C@H](CO)N1C[C@H](C)[C@H](CN(C)S(=O)(=O)c2ccccc2)Oc2ncc(C#Cc3ccccc3)cc2C1=O,.,-0.2,48
CN1C(N)=NC(=O)/C1=C/c1cccnc1,.,0.059,.
C[C@@H]1CN([C@@H](C)CO)C(=O)c2cccc(NC(=O)c3ccc(-c4nccs4)cc3)c2O[C@H]1CN(C)Cc1ccc(C(=O)Nc2ccccc2N)cc1,19,-0.5,48
C[C@@H]1CCCCO[C@H](CN(C)S(=O)(=O)c2ccccc2)[C@@H](C)CN([C@H](C)CO)C(=O)c2cc(NC(=O)c3ccccc3)ccc2O1,4,0.13,9
COc1ccc(NC(=O)Nc2cccc3c2O[C@H](CN(C)Cc2ccc(C(=O)Nc4ccccc4N)cc2)[C@@H](C)CN([C@@H](C)CO)C3=O)cc1,24,-0.74,56*
CC1CC(O)CC(C)(C)C1(O)/C=C/C(CO)O[C@@H]1O[C@H](CO)[C@@H](O)[C@H](O)[C@H]1O (some centres undefined),.,0.45,.
O=C(O)CCCCCC(=O)N/N=C/c1cn(S(=O)(=O)c2ccccc2)c2ccccc12,8,0.34,9
C[C@@H]1CN([C@H](C)CO)C(=O)c2cccc(NC(=O)Nc3ccc(C(F)(F)F)cc3)c2O[C@@H]1CN(C)Cc1ccc(Cl)c(Cl)c1,-64,0.26,85*
C[C@H]1CN([C@@H](C)CO)C(=O)c2cccc(NC(=O)c3ccncc3)c2O[C@H]1CN(C)CC1CC1,9,0.33,-17
COC(=O)CCCCCCC(=O)N/N=C/c1ccc(OCCO)cc1,4,0.015,-21
CCCN(C)C[C@@H]1Oc2ncc(-c3cc4ccccc4o3)cc2C(=O)N([C@H](C)CO)C[C@@H]1C,.,-0.26,?
C[C@H](CO)N1C[C@H](C)[C@H](CN(C)Cc2ccc(C(=O)Nc3ccccc3N)cc2)Oc2ccc(NC(=O)C3CCCCC3)cc2CC1=O,29,-0.28,61*
COc1ccc(S(=O)(=O)N(C)C[C@H]2Oc3ccc(NC(=O)Nc4cccc5ccccc45)cc3C(=O)N([C@@H](C)CO)C[C@@H]2C)cc1,1,0.16,3
CNC[C@@H]1Oc2ncc(-c3cccc(C(F)(F)F)c3)cc2C(=O)N([C@H](C)CO)C[C@@H]1C,.,0.48,54
C[C@@H]1CN([C@H](C)CO)C(=O)c2cccc(NC(=O)CCCCCC(=O)Nc3ccccc3N)c2O[C@@H]1CN(C)C,-9,-0.088,-43
SMILES,INS-1E rescue,YB-1 expression,T cruzi intra
CC1(C)[C@H]2CC=C(/C=N\NC(=O)c3cccc(C(=O)NO)c3)[C@@H]1C2,-4,-0.24,1
COc1ccc(S(=O)(=O)N(C)C[C@H]2Oc3c(NC(=O)Nc4ccc(C(F)(F)F)cc4)cccc3C(=O)N([C@@H](C)CO)C[C@H]2C)cc1,-102,0.43,67*
Cc1noc(C)c1NC(=O)N(C)C[C@@H]1Oc2ccc(NC(=O)CCC(F)(F)F)cc2C(=O)N([C@H](C)CO)C[C@@H]1C,4,-0.066,-4
C[C@H](CO)N1C[C@H](C)[C@H](CN(C)C(=O)Nc2ccc3c(c2)OCO3)Oc2ncc(C#Cc3ccc(F)cc3)cc2C1=O,-3,0.05,-17
C[C@@H]1CN([C@@H](C)CO)C(=O)c2cccc(NS(=O)(=O)c3ccccc3)c2O[C@@H]1CN(C)Cc1ccc(-c2ccccc2)cc1,-72,-1.2,87*
Cc1ccsc1/C=N\NC(=O)CCCCCC(=O)NO,118*,-0.17,3
COc1ccc(S(=O)(=O)Nc2ccc3c(c2)C(=O)N([C@H](C)CO)C[C@H](C)[C@@H](CN(C)C(=O)Nc2ccc(C(F)(F)F)cc2)OCCCC[C@@H](C)O3)cc1,-7,-0.65,37
O=C(CCCCCCC(=O)Nc1ccccc1O)NN=C1CCCCCC1,12,0.45,-3
Cc1ccc(S(=O)(=O)Nc2ccc3c(c2)CC(=O)N([C@@H](C)CO)C[C@@H](C)[C@@H](CN(C)Cc2ccc(C(F)(F)F)cc2)O3)cc1,-31,0.21,64*
C[C@@H]1CN([C@@H](C)CO)C(=O)Cc2cc(NC(=O)Nc3cccc4ccccc34)ccc2O[C@@H]1CN(C)Cc1ccc(Oc2ccccc2)cc1,-1,0.23,68*
COc1ccc(NC(=O)Nc2ccc3c(c2)C(=O)N([C@H](C)CO)C[C@H](C)[C@H](CN(C)C(=O)CCC(F)(F)F)OCCCC[C@@H](C)O3)cc1,2,-0.45,-13
C[C@@H]1CN([C@@H](C)CO)C(=O)Cc2cc(NS(=O)(=O)c3ccc(F)cc3)ccc2O[C@@H]1CN(C)Cc1ccc(-c2ccccc2)cc1,-22,0.21,63*
Cc1ccc(/C=N/NC(=O)c2ccccn2)o1,-3,0.069,2
COC(=O)CCCCCCC(=O)Nc1ccc(C2OC(CSc3nc4ccccc4s3)CC(c3ccccc3)O2)cc1 (centres undefined),.,-0.045,.
